Assay [1] concerns Human alphaherpesvirus 1. Briefly: Compound was evaluated for antiviral activity against HSV-1(TK-, strain B2006). The format is functional. The essentials: (§1)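 Herpes stocks grown in primary rabbit kidney (PRK) cells. Confluent PRK cultures were inoculated at 0.03 pfu/cell, and the compound's effect on virus multiplication was measured. The readout is ID99, the concentration that cuts viral yield by 99%.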

The subject of assay [2] is Human alphaherpesvirus 1. Briefly: Compound was evaluated for antiviral activity against HSV-1(strain KOS). The format is functional. The essentials:
as §1

In assay [3] the test system is Human alphaherpesvirus 2. As to the kind of experiment: Compound was evaluated for antiviral activity against HSV-2(strain G). The format is functional. The essentials:
as §1

For assay [4], the species on record is Oryctolagus cuniculus. Briefly: Concentration of compound required to inhibit [methyl-3H]dThd incorporation into host cell DNA by 50% in primary rabbit kidney cell cultures. In kind it is functional. The settings on record: read-out: ID50 (the source's name). The essentials: (§2)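 Uptake of radiolabel into DNA was measured in PRK cultures. Input per 10^5 cells was 6 pmol (0.25 µCi) of [1',2'-3H]dUrd for the dUrd line, or 10 pmol (0.38 µCi) of [methyl-3H]dThd for the dThd line. The value is the concentration giving 50% inhibition of incorporation.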

The species named for assay [5] is Oryctolagus cuniculus. As to the kind of experiment: Concentration of compound required to inhibit [1',2'-3H]dUrd incorporation into host cell DNA by 50% in primary rabbit kidney cell cultures. The format is functional. The settings on record: read-out: ID50 (the source's name). Summed up:
as §2

In assay [6] the test system is Vaccinia virus. As to the kind of experiment: Compound was evaluated for antiviral activity against vaccinia. The format is functional, Orthopoxvirus vaccinia.
Assay [7] relates to Vaccinia virus. Briefly: Compound was evaluated for its antiviral activity against vaccinia. The format is functional, Orthopoxvirus vaccinia.

Molecules are shown by their SMILES. ≈ marks a conversion by molar mass, not a printed value.

`O=c1[nH]c(=O)n([C@H]2C[C@H](O)[C@@H](CO)O2)cc1/C=C/C(F)(F)F`: the ID99 in assay [1] is more than 100 µg/mL; in assay [2], 0.03 µg/mL; in assay [3] it was 100 µg/mL; in assay [6], more than 100 µg/mL. Moreover, the IC50 in assay [4] was found to be 300 µg/mL (≈ 931 µM); in assay [5] it was 150 µg/mL (≈ 465 µM).
For `C/C=C/c1cn([C@H]2C[C@H](O)[C@@H](CO)O2)c(=O)[nH]c1=O`, the ID99 in assay [1] was more than 100 µg/mL; in assay [2], 0.15 µg/mL; in assay [3], 18 µg/mL; in assay [6], more than 100 µg/mL. Further, the IC50 in assay [4] turned out to be 25 µg/mL (≈ 93.2 µM); in assay [5] it was 40 µg/mL (≈ 149 µM).
Consider `O=c1[nH]c(=O)n([C@H]2C[C@H](O)[C@@H](CO)O2)cc1/C=C/Br` [BRIVUDINE], for which the ID99 in assay [1] was more than 100 µg/mL; in assay [2], 0.008 µg/mL; in assay [3] it was 3 µg/mL; in assay [7], 22 µg/mL. Besides, the IC50 in assay [4] was 70 µg/mL (≈ 210 µM); in assay [5] it was 20 µg/mL (≈ 60 µM).
In the case of `O=c1[nH]c(=O)n([C@H]2C[C@H](O)[C@@H](CO)O2)cc1I` [IDOXURIDINE], the ID99 in assay [1] is more than 100 µg/mL; in assay [2] it was 0.1 µg/mL; in assay [3] it was 0.8 µg/mL; in assay [6], 0.25 µg/mL. In addition, the values for the IC50 in assay [4] and in assay [5] were 1 µg/mL (≈ 2.82 µM) and 0.25 µg/mL (≈ 0.706 µM), respectively.
With `O=c1[nH]c(=O)n([C@H]2C[C@H](O)[C@@H](CO)O2)cc1C(F)(F)F` [TRIFLURIDINE], the ID99 in assay [1] is 0.4 µg/mL; in assay [2], 0.7 µg/mL; in assay [3], 1.2 µg/mL; in assay [6] it was 0.12 µg/mL. The IC50 in assay [4] turned out to be 20 µg/mL (≈ 67.5 µM); in assay [5], 0.01 µg/mL (≈ 0.0338 µM).

Source of the values: ChEMBL document CHEMBL1122756, “Synthesis of (E)-5-(3,3,3-trifluoro-1-propenyl)-2'-deoxyuridine and related analogues: potent and unusually selective antiviral activity of (E)-5-(3,3,3-trifluoro-1-propenyl)-2'-deoxyuridine against herpes simplex virus type 1” (1984).
